What is called MIC is the smallest concentration in the dilution series that meets the test's criterion for growth inhibition. Usually MBC stands for the smallest concentration meeting the test's criterion for killing.

Experiment [1] relates to Staphylococcus aureus. The experiment is described as follows: Antibacterial activity against methicillin-resistant Staphylococcus aureus 2658 RCMB after 18 hrs by broth microdilution assay. Type of experiment: functional. The method, boiled down: (§1)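 Broth microdilution: inoculum from 0.5 McFarland suspension diluted to about 5 × 10^5 CFU/mL. Media were cation-adjusted Mueller-Hinton broth for staphylococci, brain heart infusion for E. faecium, and tryptone soya broth for E. faecalis, S. pneumoniae and L. monocytogenes.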
Background: In broth dilution the organism is exposed to a series of concentrations in liquid medium.

In experiment [2] the test system is Staphylococcus aureus. Description: Antibacterial activity against methicillin-resistant Staphylococcus aureus NRS123 USA400 assessed as change in MIC after 14 serial passages by broth microdilution assay.
Experiment [3] concerns Enterococcus faecium. Description: Antibacterial activity against vancomycin-resistant Enterococcus faecium ATCC 700221 after 18 hrs by broth microdilution assay. Format: functional. The note with it: ATCC 700221, 18 h. The method, boiled down: as §1
Experiment [4] concerns Staphylococcus aureus. Description: Bactericidal activity against vancomycin-resistant Staphylococcus aureus VRS10 incubated fo 18 hrs followed by re-plating on tryptic soy agar plates at 37 degC for 18 hrs by broth microdilution assay. The note with it: VRS10, 18 h. Format: functional.
The test system of a further experiment is Enterococcus faecalis. Description: Bactericidal activity against vancomycin-resistant Enterococcus faecalis ATCC 51299 incubated fo 18 hrs followed by re-plating on tryptic soy agar plates at 37 degC for 18 hrs by broth microdilution assay. To be noted: ATCC 51299, 18 h. Type of experiment: functional.
Experiment [5] has as its system Staphylococcus aureus. Description: Inhibition of biofilm formation in methicillin-resistant Staphylococcus aureus NRS384 USA300 at 1 time MIC after 24 hrs by crystal violet staining-based spectrophotometric analysis relative to control. The arrangement: scale not given: the % may be the effect or the level left.
The subject of experiment [6] is Enterococcus faecium. The experiment is described as follows: Bactericidal activity against vancomycin-resistant Enterococcus faecium ATCC 700221 incubated fo 18 hrs followed by re-plating on tryptic soy agar plates at 37 degC for 18 hrs by broth microdilution assay. The note with it: ATCC 700221, 18 h.

Values after ≈ are worked out from the molar mass of the structure shown.

`Cc1nc(-c2ccc(C(C)(C)C)cc2)sc1-c1ccnc(N2CC(O)C2)n1`: the MIC against Staphylococcus aureus [1] stood at 6.25 µg/mL (≈ 16.4 µM).
Same read-out and setting: for `Cc1nc(-c2ccc(C(C)(C)C)cc2)sc1-c1ccnc(N2CCC2)n1` the value was greater than 50 µg/mL; for `Cc1nc(-c2ccc(C(C)(C)C)cc2)sc1-c1ccnc(N)n1`, 6.25 µg/mL (≈ 19.3 µM); for `CCNc1nccc(-c2sc(-c3ccc(C(C)(C)C)cc3)nc2C)n1`, greater than 50 µg/mL.
In the case of `CO[C@H]1/C=C/O[C@@]2(C)Oc3c(C)c(O)c4c(O)c(c(/C=N/N5CCN(C)CC5)c(O)c4c3C2=O)NC(=O)/C(C)=C\C=C\[C@H](C)[C@H](O)[C@@H](C)[C@@H](O)[C@@H](C)[C@H](OC(C)=O)[C@@H]1C` [RIFAMPIN], the Ratio in the experiment on Staphylococcus aureus [2] is given as greater than 500000.
The compound `CN[C@H](CC(C)C)C(=O)N[C@H]1C(=O)N[C@@H](CC(N)=O)C(=O)N[C@H]2C(=O)N[C@H]3C(=O)N[C@H](C(=O)N[C@H](C(=O)O)c4cc(O)cc(O)c4-c4cc3ccc4O)[C@H](O)c3ccc(c(Cl)c3)Oc3cc2cc(c3O[C@@H]2O[C@H](CO)[C@@H](O)[C@H](O)[C@H]2O[C@H]2C[C@](C)(N)[C@H](O)[C@H](C)O2)Oc2ccc(cc2Cl)[C@H]1O` [VANCOMYCIN] came in with an MIC with Enterococcus faecium [3] greater than 64 µg/mL. In addition, the MBC in the experiment with Staphylococcus aureus [4] was greater than 64 µg/mL; in the experiment on Enterococcus faecalis, 64 µg/mL (≈ 44.2 µM); against Enterococcus faecium [6] it was greater than 64 µg/mL. Also, the Activity in the experiment with Staphylococcus aureus [5] amounted to 3%.
`Cc1nc(-c2ccc(C(C)(C)C)cc2)sc1-c1ccnc(NC(=N)N2CCCC2)n1` registered a minimum inhibitory concentration (MIC) with Staphylococcus aureus [1] of 50 µg/mL (≈ 119 µM).
As for `Cc1nc(-c2ccc(C(C)(C)C)cc2)sc1-c1ccnc(NC(=N)N2CCN(C)CC2)n1`, the MIC with Staphylococcus aureus [1] was found to be 3.12 µg/mL (≈ 6.94 µM).
Same read-out and setting: for `Cc1nc(-c2ccc(C(C)(C)C)cc2)sc1-c1ccnc(NC2CCCCC2)n1` the value was greater than 50 µg/mL.
In the experiment on Staphylococcus aureus [1], `Cc1nc(-c2ccc(C(C)(C)C)cc2)sc1-c1ccnc(N2CCCC2)n1` registered an MIC greater than 50 µg/mL.
In the experiment on Staphylococcus aureus [1], `CNc1nccc(-c2sc(-c3ccc(C(C)(C)C)cc3)nc2C)n1` had an MIC of 25 µg/mL (≈ 73.9 µM).

These data come from ChEMBL document CHEMBL4229382, “Phenylthiazoles with tert-Butyl side chain: Metabolically stable with anti-biofilm activity” (Eur J Med Chem, 2018).
